What is called IC50 is the midpoint of a concentration-inhibition curve. Higher therefore signals lower potency. A word on the Papp A→B: it is how fast a substance crosses the layer from the apical side. What is called Papp B→A is how fast a substance crosses the layer from the basolateral side. Broadly, the half-life is the time in which the quantity being followed falls by half. Higher therefore signals slow loss. The term Cmax denotes the highest concentration seen after dosing. Broadly, the clearance is the rate of elimination divided by the concentration. The low end stands for a low capacity for elimination, the high end for a high capacity for elimination. Usually AUC(0-inf) stands for the area under the concentration-time curve extrapolated to infinity. A low value points to low exposure. In general, MRT refers to a mean duration of stay, worked out from the concentration-time curve. As usually defined, the bioavailability is dose-corrected exposure relative to a reference, in per cent.

Twelve molecules from ChEMBL document CHEMBL1909512, “Indolin-2-one p38α inhibitors III: bioisosteric amide replacement” (Bioorg Med Chem Lett, 2011) can be followed below.

Structures are written as SMILES. Where only a bound is given, the exact number is not on record here.

One series relates to Blood. The experiment in a line: Inhibition of LPS-induced TNFalpha release in human whole blood after 24 hrs by ELISA. The class given is functional, tissue-based.
Series [1] has as its system Liver microsomes. The series is described as follows: Metabolic stability in human liver microsomes in absence of NADPH. The series is classed as ADME, Microsome. (In general: Microsomes from liver hold many membrane-bound enzymes, among them those of drug oxidation.)
In series [2] the test system is Liver microsomes. The experiment in a line: Metabolic stability in rat liver microsomes in absence of NADPH. The series is classed as ADME, Microsome.
Series [3] is described as follows: Metabolic stability in rat liver microsomes assessed as compound turnover at 5 uM after 30 mins in presence of NADPH. The class given is ADME, Microsome. The following applies: read-out: Drug metabolism. The method, boiled down: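 5 µM test compound incubated with rat or human hepatic microsomes (1 mg/mL) plus NADPH for 30 min at 37 °C; result given as % turnover.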

The nature of series [4]: Metabolic stability in human liver microsomes assessed as compound turnover at 5 uM after 30 mins in presence of NADPH. The class given is ADME, Microsome. To be noted: read-out: Drug metabolism.
Series [5] concerns Liver microsomes. The experiment in a line: Metabolic stability in human liver microsomes assessed as compound turnover at 5 uM after 30 mins in absence of NADPH. The class given is ADME, Microsome. The following applies: 0.5 h.
The subject of series [6] is CHO. The series is described as follows: Cytotoxicity against CHO cells at 100 uM. The series is classed as cell-based, Cricetulus griseus. The following applies: chinese hamster.
The target in series [7] is Mitogen-activated protein kinase 14 (Homo sapiens, UniProt Q16539).
Series [8] in a line: Apparent passive permeability from apical to basolateral side of the human Caco2 cells at 12.5 uM. The class given is ADME, cell-based. To be noted: Caco-2. The method, boiled down:
(§1)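 Passive permeability across Caco-2 monolayer measured with 12.5 µM test compound in both directions (apical-to-basal and basal-to-apical); Papp reported in 10^-6 cm/s.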
(In general: Caco-2 cells form a polarised layer with tight junctions and transporters.)

Series [9] is described as follows: Apparent passive permeability from basolateral to apical side of the human Caco2 cells at 12.5 uM. The series is classed as ADME, cell-based. To be noted: Caco-2. The method, boiled down:
as §1

Series [10] concerns CHO. The series is described as follows: Cytotoxicity against CHO cells. The class given is cell-based. To be noted: Cricetulus griseus.
Series [11] in a line: Half life in rat at 1 mg/kg, iv. The class given is ADME, organism-based. The following applies: in vivo. Also on record: dose 1 mg/kg, route intravenous.
Series [12] is described as follows: Cmax in rat at 1 mg/kg, iv. The class given is ADME, organism-based. Also noted: dose 1 mg/kg, route intravenous. The following applies: in vivo.
A short description of series [13]: Clearance in rat at 1 mg/kg, iv. Also on record: dose 1 mg/kg, route intravenous. To be noted: in vivo. The series is classed as ADME, organism-based.
Series [14] in a line: AUC (0 to infinity) in rat at 1 mg/kg, iv. The series is classed as ADME, organism-based. Also noted: time infinity, dose 1 mg/kg, route intravenous. To be noted: plasma.
A short description of series [15]: Volume of distribution at steady state in rat at 1 mg/kg, iv. The series is classed as ADME, organism-based. Also on record: dose 1 mg/kg, route intravenous. To be noted: in vivo, read-out: Vdss.
Series [16] is described as follows: Mean residence time in rat at 1 mg/kg, iv. The series is classed as ADME, organism-based. Also noted: dose 1 mg/kg, route intravenous. To be noted: in vivo.
Series [17] can be described thus: Cmax in rat at 10 mg/kg, po. The series is classed as ADME, organism-based. Also on record: dose 10 mg/kg, route oral. The following applies: in vivo.
Series [18] in a line: AUC (0 to infinity) in rat at 10 mg/kg, po. Also on record: time infinity, dose 10 mg/kg, route oral. The following applies: plasma. The series is classed as ADME, organism-based.
Series [19] can be described thus: Oral bioavailability in rat at 10 mg/kg. To be noted: in vivo. The class given is ADME, organism-based.
Series [20] has as its system CHO. The series is described as follows: Cytotoxicity against CHO cells at 200 uM. The class given is cell-based, Cricetulus griseus. To be noted: chinese hamster.

Sequence of Mitogen-activated protein kinase 14 (Q16539 whole entry): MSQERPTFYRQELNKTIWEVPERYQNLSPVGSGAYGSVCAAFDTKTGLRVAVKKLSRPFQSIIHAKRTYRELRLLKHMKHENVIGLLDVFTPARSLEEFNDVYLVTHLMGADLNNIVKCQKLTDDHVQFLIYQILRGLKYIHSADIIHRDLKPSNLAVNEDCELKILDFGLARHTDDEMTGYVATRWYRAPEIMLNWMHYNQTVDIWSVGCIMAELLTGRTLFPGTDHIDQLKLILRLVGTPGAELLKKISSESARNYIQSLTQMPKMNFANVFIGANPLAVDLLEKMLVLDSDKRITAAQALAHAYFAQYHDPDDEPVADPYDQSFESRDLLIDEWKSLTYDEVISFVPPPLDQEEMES

As for `Cc1ccc2c(NC3CC3)noc2c1-c1ccc2c(c1)NC(=O)C21CCCC1`, the IC50 in the series with Blood worked out at 2 nM.

On to `Cc1nnc(-c2ccc(C)c(-c3ccc4c(c3)NC(=O)C43CCCC3)c2)[nH]1`, for which the IC50 with Blood worked out at 127 nM; in series [7], 7.4 nM. Moreover, the Stability result in the series with Liver microsomes [1], in the series with Liver microsomes [2] and in the series on Liver microsomes [5] was “Stable” each time. In addition, the metabolised at 0.5 h, 5 µM was 15% in series [3] and 13% in series [4]. Also, the Activity with CHO [6] is 53%.

`O=C1Nc2cc(-c3cccc4c(NC5CC5)noc34)c(Cl)cc2C12CCCC2` showed an IC50 in the series on Blood of 438 nM.

Turning to `Cc1nnc(-c2ccc(C)c(-c3ccc4c(c3)NC(=O)C43CCN(S(C)(=O)=O)CC3)c2)[nH]1`, the values for the IC50 with Blood and in the series with CHO [10] were 50 nM and 100000 nM, respectively. Further, the metabolised at 0.5 h, 5 µM was less than 5% in series [3] and 6% in series [4]. Moreover, the Stability entry in the series with Liver microsomes [5] is listed as “Stable”. Moreover, in series [8], the apparent permeability from apical to basolateral (Papp A→B) at 12.5 µM was found to be 2 ×10⁻⁶ cm/s. Also, the Papp B→A at 12.5 µM in series [9] turned out to be 45 ×10⁻⁶ cm/s. In addition, the half-life in [11] was 3.8 h. Further, the Cmax stood at 1300 ng/mL in series [12] and 632 ng/mL in series [17]. For the same molecule, in series [13], the clearance stood at 17.2 mL/min/kg. The results for the area under the curve AUC(0-inf) in series [14] and in [18] were 1030 ng·h/mL and 1370 ng·h/mL, respectively. Moreover, the Vd in series [15] was 1.75 L/kg. This molecule gave an MRT in series [16] of 1.8 h. Further, the bioavailability in [19] was found to be 13%.

Take `Cc1ncc(-c2ccc(C)c(-c3ccc4c(c3)NC(=O)C43CCOCC3)c2)[nH]1`: the Stability entry with Liver microsomes [1] and in the series on Liver microsomes [2] was “Stable” each time. This molecule also displayed an IC50 in series [7] of 880 nM.

As to `Cc1ccc(-c2ncn[nH]2)cc1-c1ccc2c(c1)NC(=O)C21CCCC1`, the IC50 in the series on Blood was 253 nM.

As to `Cc1noc(-c2ccc(C)c(-c3ccc4c(c3)NC(=O)C43CCCC3)c2)n1`, the Stability result in the series on Liver microsomes [1] and in the series with Liver microsomes [2] was “Stable” throughout. Half-maximal inhibition in series [7] (IC50) was put at 741 nM.

As to `Cc1nc(-c2ccc(C)c(-c3ccc4c(c3)NC(=O)C43CCCC3)c2)no1`, the Stability entry with Liver microsomes [1] and in the series on Liver microsomes [2] was “Stable” in each case. In addition, half-maximal inhibition in series [7] (IC50) was put at 583 nM.

Consider `Cc1nnc(-c2ccc(C)c(-c3ccc4c(c3)NC(=O)C4(C)C)c2)[nH]1`, for which the IC50 in [7] was 87 nM.

For the molecule `O=C1Nc2cc(-c3cccc4c(NC5CC5)noc34)ccc2C12CCCC2`, the results for the IC50 (in the series on Blood; in [7]) were 1260 nM and 38 nM, respectively.

Regarding `Cc1ccc2c(N)noc2c1-c1ccc2c(c1)NC(=O)C21CCOCC1`, the IC50 in the series on Blood is 145 nM; in [7], 5 nM. Besides, the metabolised at 0.5 h, 5 µM amounted to 9% in series [3] and 3% in series [4]. Also, in the series with Liver microsomes [5], the Stability entry was “Stable”. In addition, in series [8], the apical-to-basolateral permeability (Papp A→B) at 12.5 µM came to 28 ×10⁻⁶ cm/s. In addition, in [9], the apparent permeability from basolateral to apical (Papp B→A) at 12.5 µM was determined as 16 ×10⁻⁶ cm/s. Moreover, the Activity in the series with CHO [20] is listed as 16%. The same molecule showed a half-life in series [11] of 1.9 h. Moreover, the Cmax in series [12] came out at 752 ng/mL; in series [17], 141 ng/mL. The molecule also came in with a clearance in series [13] of 13.8 mL/min/kg. For the same molecule, the AUC(0-inf) in series [14] stood at 1230 ng·h/mL; in [18] it was 961 ng·h/mL. Besides, the Vd in series [15] was found to be 2 L/kg. Also, the MRT in series [16] is 2.5 h. In series [19], this molecule gave a bioavailability of 8%.

The molecule `Cc1nnc(-c2ccc(C)c(-c3ccc4c(c3)NC(=O)C43CCC3)c2)[nH]1` registered an IC50 in the series with Blood of 624 nM.
